Data published in ChEMBL document CHEMBL1212881, “Design, synthesis, and structure-affinity relationships of regioisomeric N-benzyl alkyl ether piperazine derivatives as sigma-1 receptor ligands” (J Med Chem, 2010).

Tests used:
Rattus norvegicus = species: Rattus norvegicus; assay: Selectivity ratio of Ki for rat sigma2 receptor to Ki rat sigma1 receptor
In short: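 The ratio is Ki(σ2) divided by Ki(σ1). σ1 Ki came from [³H](+)-pentazocine displacement in rat brain homogenate. σ2 Ki came from [³H]DTG displacement in PC12 cell preparation, a cell line that overexpresses σ2. Both Ki values are triplicate means; ratios above 1 mean σ1-selective.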

D(2) dopamine receptor = D(2) dopamine receptor (Homo sapiens, UniProt P14416); assay: Binding affinity to dopamine D2
D(2) dopamine receptor, sequence (P14416 whole entry): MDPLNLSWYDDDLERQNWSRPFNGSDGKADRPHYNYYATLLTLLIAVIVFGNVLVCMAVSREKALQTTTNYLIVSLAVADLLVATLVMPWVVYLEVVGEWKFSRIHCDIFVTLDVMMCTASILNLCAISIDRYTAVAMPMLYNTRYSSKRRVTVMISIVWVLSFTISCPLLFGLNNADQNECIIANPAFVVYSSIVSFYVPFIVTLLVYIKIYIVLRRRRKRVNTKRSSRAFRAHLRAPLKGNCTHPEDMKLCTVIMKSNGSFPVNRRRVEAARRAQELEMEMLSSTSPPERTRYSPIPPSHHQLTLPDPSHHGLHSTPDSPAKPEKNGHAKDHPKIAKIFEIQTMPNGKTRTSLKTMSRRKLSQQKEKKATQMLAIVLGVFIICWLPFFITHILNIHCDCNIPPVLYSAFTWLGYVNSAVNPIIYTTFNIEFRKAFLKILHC
In short: (§1)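 Ki values come from radioligand binding run by the NIMH Psychoactive Drug Screening Program (PDSP) under its standard conditions. Values are means ± SEM from triplicate assays.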

[1] = target: Sigma non-opioid intracellular receptor 1 (Rattus norvegicus, UniProt Q9R0C9); assay: Displacement of [3H]pentazocine from sigma1 receptor in rat brain homogenate; assay type: tissue-based
Sigma non-opioid intracellular receptor 1, sequence (Q9R0C9 whole entry): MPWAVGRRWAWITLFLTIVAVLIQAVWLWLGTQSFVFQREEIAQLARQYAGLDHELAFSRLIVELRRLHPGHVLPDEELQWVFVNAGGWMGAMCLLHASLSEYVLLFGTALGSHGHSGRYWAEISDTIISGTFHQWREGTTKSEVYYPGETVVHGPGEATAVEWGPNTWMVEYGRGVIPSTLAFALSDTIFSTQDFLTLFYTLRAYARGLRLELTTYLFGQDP
In short: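 σ1 affinity was measured by competitive displacement of [³H](+)-pentazocine from rat brain homogenate, using a competitive modification of the Kovacs and Larson protocol. Ki is reported as mean ± SEM from triplicate assays.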

[2] = Displacement of [3H]DTG from sigma2 receptor in rat PC12 cells; details: pc-12
[3] = target: T1, 5-hydroxytryptamine receptor 1A (Homo sapiens, UniProt P08908); assay: Binding affinity to 5HT1A; in short: as §1
T1 sequence (P08908 whole entry): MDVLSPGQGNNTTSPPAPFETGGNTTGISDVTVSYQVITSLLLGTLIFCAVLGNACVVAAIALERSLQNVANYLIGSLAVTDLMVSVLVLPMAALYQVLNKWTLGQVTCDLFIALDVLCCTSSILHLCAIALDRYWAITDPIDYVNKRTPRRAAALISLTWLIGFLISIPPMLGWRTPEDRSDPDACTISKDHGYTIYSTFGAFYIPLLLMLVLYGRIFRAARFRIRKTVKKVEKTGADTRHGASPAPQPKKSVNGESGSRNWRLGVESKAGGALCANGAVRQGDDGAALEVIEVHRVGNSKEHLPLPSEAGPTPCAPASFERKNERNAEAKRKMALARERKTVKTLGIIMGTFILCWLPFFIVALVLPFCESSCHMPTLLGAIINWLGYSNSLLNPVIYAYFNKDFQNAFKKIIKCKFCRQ

[4] = target: 5-hydroxytryptamine receptor 2B (Homo sapiens, UniProt P41595); assay: Binding affinity to 5HT2B; in short: as §1
5-hydroxytryptamine receptor 2B, sequence (P41595 whole entry): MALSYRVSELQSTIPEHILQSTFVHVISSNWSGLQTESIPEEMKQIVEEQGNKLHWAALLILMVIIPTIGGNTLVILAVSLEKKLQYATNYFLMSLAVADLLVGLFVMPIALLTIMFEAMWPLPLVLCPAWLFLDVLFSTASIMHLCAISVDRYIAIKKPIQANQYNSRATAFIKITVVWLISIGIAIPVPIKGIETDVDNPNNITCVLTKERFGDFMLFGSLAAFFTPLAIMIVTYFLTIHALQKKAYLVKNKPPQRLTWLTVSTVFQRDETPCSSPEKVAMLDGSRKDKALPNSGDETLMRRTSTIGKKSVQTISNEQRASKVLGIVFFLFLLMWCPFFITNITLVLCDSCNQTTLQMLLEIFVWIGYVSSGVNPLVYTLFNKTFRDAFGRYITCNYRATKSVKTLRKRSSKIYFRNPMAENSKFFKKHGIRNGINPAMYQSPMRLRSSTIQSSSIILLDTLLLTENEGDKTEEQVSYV

[5] = Lipophilicity, log D of the compound; assay type: physicochemical; details: HPLC retention time
In short: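 Log D estimated by HPLC retention time on a C-18 column. Mobile phase methanol/0.05 M potassium phosphate buffer (65:35 v/v, pH 7.47) at 0.3 mL/min, UV 254 nm. Calibrated against standards of known log D (aniline, benzene, toluene, cumene, triphenylamine, hexachlorobenzene) using an exponential fit. Injections in triplicate and averaged.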

[6] = Drug uptake in baboon cingulate cortex at 100 MBq, iv; assay type: ADME; details: papio hamadryas, in vivo
In short: (§2)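 Anaesthetized Papio hamadryas baboon; radiotracer given iv at 100 MBq in 3 mL saline, specific activity 73 GBq/μmol. Dynamic brain PET started just before injection and ran 60 min. Voxel values were decay-corrected to injection time and converted to % injected dose/mL. Regional time-activity curves came from coregistered regions of interest.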

[7] = Drug uptake in baboon kidney at 100 MBq, iv in presence of haloperidol; assay type: ADME, organism-based; details: papio hamadryas, in vivo
In short: (§3)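 Anaesthetized Papio hamadryas baboon; radiotracer given iv at 100 MBq in 3 mL saline, specific activity 73 GBq/μmol. Haloperidol (1 mg/kg) given iv 5 min before the tracer. Dynamic PET over 60 min, then whole-body acquisition for 2 min at each of six bed positions. Uptake expressed as decay-corrected % injected dose/mL.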

[8] = Drug uptake in baboon brain at 100 MBq, iv in presence of haloperidol; assay type: ADME, organism-based; details: papio hamadryas, in vivo; in short: as §3
[9] = Drug uptake in baboon frontal cortex at 100 MBq, iv; assay type: ADME, organism-based; details: papio hamadryas, in vivo; in short: as §2
[10] = Drug uptake in baboon liver at 100 MBq, iv in presence of haloperidol; assay type: ADME, organism-based; details: papio hamadryas, in vivo; in short: as §3
[11] = Drug uptake in baboon striatum at 100 MBq, iv; assay type: ADME, organism-based; details: papio hamadryas, in vivo; in short: as §2
[12] = Drug uptake in baboon bladder at 100 MBq, iv in presence of haloperidol; assay type: ADME, organism-based, Urinary bladder; details: papio hamadryas, in vivo; in short: as §3

Question: Which results are given for `COc1ccccc1CN1CCN(Cc2cc3ccccc3o2)CC1`?
Answer: Ratio Ki (Rattus norvegicus): 0.45; Ki (D(2) dopamine receptor): 5120 nM; Ki [1]: 198 nM; Ki [2]: 89 nM; Ki [3]: 806 nM; Ki [4]: 9.7 nM

Question: For `FCCCOc1ccc(CN2CCN(Cc3cc4ccccc4o3)CC2)cc1`, which Ratio Ki (Rattus norvegicus) is on record?
Answer: 51

Question: And the Ki (D(2) dopamine receptor)?
Answer: > 10000 nM

Question: And the Ki [1]?
Answer: 14.7 nM

Question: And the Ki [2]?
Answer: 752 nM

Question: What about the Ki [3] of the same molecule?
Answer: 3300 nM

Question: What about the Ki [4] of the same molecule?
Answer: 232 nM

Question: With `FCCOc1cccc(CN2CCN(Cc3cc4ccccc4o3)CC2)c1` as the molecule, how does the Ratio Ki (Rattus norvegicus) read?
Answer: 5.9

Question: What about the Ki (D(2) dopamine receptor) of the same molecule?
Answer: 2280 nM

Question: And the Ki [1]?
Answer: 49.7 nM

Question: What about the Ki [2] of the same molecule?
Answer: 292 nM

Question: And the Ki [3]?
Answer: 469 nM

Question: And the Ki [4]?
Answer: 244 nM

Question: Which Ratio Ki (Rattus norvegicus) does the source give for `COc1ccc(CN2CCN(Cc3cc4ccccc4o3)CC2)cc1` here?
Answer: 38

Question: What about the Ki (D(2) dopamine receptor) of the same molecule?
Answer: 2700 nM

Question: What about the logD [5] of the same molecule?
Answer: 3.63

Question: And the Ki [1]?
Answer: 2.7 nM

Question: And the Ki [2]?
Answer: 103 nM

Question: What about the Ki [3] of the same molecule?
Answer: 2190 nM

Question: And the Ki [4]?
Answer: 15 nM

Question: With `[11CH3]Oc1ccc(CN2CCN(Cc3cc4ccccc4o3)CC2)cc1` as the molecule, how does the Drug uptake [6] read?
Answer: Active

Question: And the Drug uptake [7]?
Answer: Not Active

Question: What about the Drug uptake [8] of the same molecule?
Answer: Not Active

Question: And the Drug uptake [9]?
Answer: Active

Question: What about the Drug uptake [10] of the same molecule?
Answer: Not Active

Question: And the Drug uptake [11]?
Answer: Active

Question: What about the Drug uptake [12] of the same molecule?
Answer: Not Active

Question: Which Ratio Ki (Rattus norvegicus) does the source give for `FCCOc1ccccc1CN1CCN(Cc2cc3ccccc3o2)CC1` here?
Answer: 1.1

Question: And the Ki (D(2) dopamine receptor)?
Answer: > 10000 nM

Question: What about the Ki [1] of the same molecule?
Answer: 488 nM

Question: And the Ki [2]?
Answer: 535 nM

Question: And the Ki [3]?
Answer: 3250 nM

Question: What about the Ki [4] of the same molecule?
Answer: 57 nM

Question: Which Ratio Ki (Rattus norvegicus) does the source give for `CCOc1cccc(CN2CCN(Cc3cc4ccccc4o3)CC2)c1` here?
Answer: 3

Question: And the Ki (D(2) dopamine receptor)?
Answer: 4540 nM

Question: What about the Ki [1] of the same molecule?
Answer: 80 nM

Question: What about the Ki [2] of the same molecule?
Answer: 238 nM

Question: What about the Ki [3] of the same molecule?
Answer: 1720 nM

Question: What about the Ki [4] of the same molecule?
Answer: 302 nM

Question: What does the source list for `FCCCOc1cccc(CN2CCN(Cc3cc4ccccc4o3)CC2)c1`?
Answer: Ratio Ki (Rattus norvegicus): 10; Ki (D(2) dopamine receptor): 2920 nM; Ki [1]: 232 nM; Ki [2]: 2370 nM; Ki [3]: 599 nM; Ki [4]: 188 nM

Question: For `COc1cccc(CN2CCN(Cc3cc4ccccc4o3)CC2)c1`, which Ratio Ki (Rattus norvegicus) is on record?
Answer: 4.9

Question: And the Ki (D(2) dopamine receptor)?
Answer: 5730 nM

Question: And the Ki [1]?
Answer: 16.3 nM

Question: And the Ki [2]?
Answer: 79.5 nM

Question: And the Ki [3]?
Answer: 373 nM

Question: What about the Ki [4] of the same molecule?
Answer: 28 nM

Question: For `CCOc1ccc(CN2CCN(Cc3cc4ccccc4o3)CC2)cc1`, which Ratio Ki (Rattus norvegicus) is on record?
Answer: 37

Question: And the Ki (D(2) dopamine receptor)?
Answer: 4870 nM

Question: And the Ki [1]?
Answer: 10.6 nM

Question: And the Ki [2]?
Answer: 393 nM

Question: And the Ki [3]?
Answer: 3340 nM

Question: And the Ki [4]?
Answer: 262 nM

Question: For `CCCOc1ccc(CN2CCN(Cc3cc4ccccc4o3)CC2)cc1`, which Ratio Ki (Rattus norvegicus) is on record?
Answer: 45

Question: What about the Ki (D(2) dopamine receptor) of the same molecule?
Answer: > 10000 nM

Question: What about the Ki [1] of the same molecule?
Answer: 53.8 nM

Question: What about the Ki [2] of the same molecule?
Answer: 2400 nM

Question: What about the Ki [3] of the same molecule?
Answer: 4720 nM

Question: What about the Ki [4] of the same molecule?
Answer: 655 nM

Question: Which results are given for `FCCCOc1ccccc1CN1CCN(Cc2cc3ccccc3o2)CC1`?
Answer: Ratio Ki (Rattus norvegicus): 60; Ki (D(2) dopamine receptor): > 10000 nM; Ki [1]: 9.1 nM; Ki [2]: 542 nM; Ki [3]: 3380 nM; Ki [4]: 184 nM

Question: With `c1ccc(CN2CCN(Cc3cc4ccccc4o3)CC2)cc1` as the molecule, how does the Ratio Ki (Rattus norvegicus) read?
Answer: 46

Question: And the Ki (D(2) dopamine receptor)?
Answer: > 10000 nM

Question: And the Ki [1]?
Answer: 5.2 nM

Question: What about the Ki [2] of the same molecule?
Answer: 240 nM

Question: And the Ki [3]?
Answer: 833 nM

Question: What about the Ki [4] of the same molecule?
Answer: 497 nM

Question: With `CCOc1ccccc1CN1CCN(Cc2cc3ccccc3o2)CC1` as the molecule, how does the Ratio Ki (Rattus norvegicus) read?
Answer: 8

Question: What about the Ki (D(2) dopamine receptor) of the same molecule?
Answer: 6000 nM

Question: And the Ki [1]?
Answer: 37.1 nM

Question: What about the Ki [2] of the same molecule?
Answer: 295 nM

Question: And the Ki [3]?
Answer: 468 nM

Question: What about the Ki [4] of the same molecule?
Answer: 72 nM

Question: What does the source list for `CCCOc1cccc(CN2CCN(Cc3cc4ccccc4o3)CC2)c1`?
Answer: Ratio Ki (Rattus norvegicus): 11; Ki (D(2) dopamine receptor): 2980 nM; Ki [1]: 177 nM; Ki [2]: 1920 nM; Ki [3]: 774 nM; Ki [4]: 259 nM

Question: For `CCCOc1ccccc1CN1CCN(Cc2cc3ccccc3o2)CC1`, which Ratio Ki (Rattus norvegicus) is on record?
Answer: 10

Question: What about the Ki (D(2) dopamine receptor) of the same molecule?
Answer: > 10000 nM

Question: And the Ki [1]?
Answer: 79 nM

Question: And the Ki [2]?
Answer: 778 nM

Question: What about the Ki [3] of the same molecule?
Answer: 2460 nM

Question: And the Ki [4]?
Answer: 116 nM
